# Measured values published in ChEMBL document CHEMBL1149258, “Synthesis and structure-activity relationships of novel histamine H1 antagonists: indolylpiperidinyl benzoic acid derivatives” (J Med Chem, 2004).
# Target: Histamine H1 receptor (Cavia porcellus, UniProt P31389)
# Assay: Displacement of [3H]mepyramine from histamine H1 receptor in guinea pig cerebellum membranes
# Assay type: cell membranes, Membrane
# Conditions: not given
# Outline: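 Guinea pig cerebellum membranes (160 µg/mL) incubated with 0.7 nM [3H]-mepyramine at 30 °C for 30 min, 0.5 mL final volume, ended by filtration. Nonspecific binding with 10 µM promethazine. At least six concentrations in duplicate; IC50 by nonlinear regression. Compound stocks 10^-2 M in DMSO, diluted in 50% DMSO.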
# Sequence of Histamine H1 receptor (P31389 whole entry): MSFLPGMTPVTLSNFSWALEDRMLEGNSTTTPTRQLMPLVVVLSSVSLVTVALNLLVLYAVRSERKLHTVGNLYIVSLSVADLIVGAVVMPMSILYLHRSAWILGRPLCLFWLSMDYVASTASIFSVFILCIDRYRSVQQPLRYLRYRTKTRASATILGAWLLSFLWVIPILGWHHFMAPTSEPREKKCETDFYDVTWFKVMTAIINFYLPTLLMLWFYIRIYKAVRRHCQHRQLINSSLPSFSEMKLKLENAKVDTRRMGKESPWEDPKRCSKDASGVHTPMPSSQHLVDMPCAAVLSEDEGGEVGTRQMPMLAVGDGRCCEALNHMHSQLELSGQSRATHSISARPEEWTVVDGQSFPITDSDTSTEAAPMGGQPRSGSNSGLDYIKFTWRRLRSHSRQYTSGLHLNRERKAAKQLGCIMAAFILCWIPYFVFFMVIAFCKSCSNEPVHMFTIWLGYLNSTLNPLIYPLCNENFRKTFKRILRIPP
row,Compound,IC50
1,CCOCCn1cc(C2CCN(Cc3ccccc3C(=O)O)CC2)c2ccccc21,330 nM (antagonist)
2,CCOCCn1cc(C2CCN(Cc3cccc(OCC(=O)O)c3)CC2)c2ccccc21,130 nM (antagonist)
3,CCOCCn1cc(C2CCN(Cc3cc(C(=O)O)ccc3Br)CC2)c2ccccc21,345 nM (antagonist)
4,CCOCCn1cc(C2CCN(CCOc3ccccc3C(=O)O)CC2)c2cccc(Br)c21,80 nM (antagonist)
5,CCOCCn1cc(C2CCN(CCOc3ccsc3C(=O)O)CC2)c2ccccc21,100 nM (antagonist)
6,CCOCCn1cc(C2CCN(Cc3ccc(F)c(C(=O)O)c3)CC2)c2ccccc21,300 nM (antagonist)
7,CCOCCn1cc(C2CCN(Cc3cccc(C(=O)O)c3)CC2)c2cc(OC)ccc21,500 nM (antagonist)
8,O=C(O)c1ccccc1OCCN1CCC(c2cn(Cc3cccs3)c3ccccc23)CC1,98 nM (antagonist)
9,CCOCCn1cc(C2CCN(CCOc3cccc(F)c3C(=O)O)CC2)c2ccccc21,500 nM (antagonist)
10,COCCn1cc(C2CCN(Cc3cccc(C(=O)O)c3)CC2)c2ccc(F)cc21,150 nM (antagonist)
11,CCOCCn1cc(C2CCN(CCOc3cc(OC)ccc3C(=O)O)CC2)c2ccccc21,34 nM (antagonist)
12,CCOCCn1cc(C2CCN(CCOc3ccccc3C(=O)O)CC2)c2ccc(C(F)(F)F)cc21,> 500 nM
13,CCOCCn1cc(C2CCN(CCOc3c(Br)cc(Br)cc3C(=O)O)CC2)c2ccccc21,225 nM (antagonist)
14,O=C(O)c1cccc(CN2CCC(c3cn(Cc4ccc(Cl)s4)c4ccccc34)CC2)c1,103 nM (antagonist)
15,O=C(O)c1cccc(CN2CCC(c3cn(Cc4ccco4)c4ccccc34)CC2)c1,87 nM (antagonist)
16,CCOCCn1cc(C2CCN(CCOc3ccccc3C(=O)O)CC2)c2ccc(F)cc21,76 nM (antagonist)
17,CCOCCn1cc(C2CCN(CCOc3ccc(C)cc3C(=O)O)CC2)c2ccccc21,221 nM (antagonist)
18,CCOCCn1cc(C2CCN(Cc3ccc(OCC(=O)O)cc3)CC2)c2ccccc21,322 nM (antagonist)
19,CCOCCn1cc(C2CCN(Cc3ccccc3OCC(=O)O)CC2)c2ccccc21,196 nM (antagonist)
20,CCOCCn1cc(C2CCN(CCOc3ccccc3C(=O)O)CC2)c2cc(Br)ccc21,150 nM (antagonist)

# Target: T1, Adrenergic receptor alpha-1 (Rattus norvegicus, UniProt P15823+P23944+P43140)
# T1 sequence (P15823 whole entry): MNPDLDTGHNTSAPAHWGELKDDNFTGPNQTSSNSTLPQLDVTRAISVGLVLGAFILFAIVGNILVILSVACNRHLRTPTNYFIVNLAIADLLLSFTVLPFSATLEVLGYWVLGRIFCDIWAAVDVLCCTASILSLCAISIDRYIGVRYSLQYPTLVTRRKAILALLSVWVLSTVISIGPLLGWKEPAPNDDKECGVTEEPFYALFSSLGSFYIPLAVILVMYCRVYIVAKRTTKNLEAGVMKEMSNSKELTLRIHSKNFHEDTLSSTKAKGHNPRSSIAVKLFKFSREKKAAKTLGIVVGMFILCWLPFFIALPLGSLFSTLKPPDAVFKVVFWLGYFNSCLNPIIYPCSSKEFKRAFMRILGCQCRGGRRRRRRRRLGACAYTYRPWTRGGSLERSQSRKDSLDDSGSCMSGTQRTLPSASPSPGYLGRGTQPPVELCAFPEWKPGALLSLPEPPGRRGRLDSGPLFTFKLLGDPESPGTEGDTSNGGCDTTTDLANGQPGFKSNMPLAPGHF
# T1 sequence (P23944 whole entry): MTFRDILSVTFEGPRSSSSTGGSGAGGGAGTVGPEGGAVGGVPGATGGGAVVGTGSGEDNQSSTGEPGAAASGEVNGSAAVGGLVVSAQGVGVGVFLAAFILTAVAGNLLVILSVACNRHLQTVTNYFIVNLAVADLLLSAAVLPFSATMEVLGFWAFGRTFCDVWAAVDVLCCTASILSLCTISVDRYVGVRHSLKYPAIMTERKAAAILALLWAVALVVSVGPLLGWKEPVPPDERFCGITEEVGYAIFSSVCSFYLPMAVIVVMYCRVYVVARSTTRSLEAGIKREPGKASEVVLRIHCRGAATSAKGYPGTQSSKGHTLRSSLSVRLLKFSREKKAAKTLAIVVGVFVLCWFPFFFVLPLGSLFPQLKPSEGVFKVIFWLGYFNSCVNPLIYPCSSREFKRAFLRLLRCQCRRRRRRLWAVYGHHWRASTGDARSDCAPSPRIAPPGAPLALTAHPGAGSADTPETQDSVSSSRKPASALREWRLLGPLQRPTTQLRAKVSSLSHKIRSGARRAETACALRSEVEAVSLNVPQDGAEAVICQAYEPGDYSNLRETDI
# T1 sequence (P43140 whole entry): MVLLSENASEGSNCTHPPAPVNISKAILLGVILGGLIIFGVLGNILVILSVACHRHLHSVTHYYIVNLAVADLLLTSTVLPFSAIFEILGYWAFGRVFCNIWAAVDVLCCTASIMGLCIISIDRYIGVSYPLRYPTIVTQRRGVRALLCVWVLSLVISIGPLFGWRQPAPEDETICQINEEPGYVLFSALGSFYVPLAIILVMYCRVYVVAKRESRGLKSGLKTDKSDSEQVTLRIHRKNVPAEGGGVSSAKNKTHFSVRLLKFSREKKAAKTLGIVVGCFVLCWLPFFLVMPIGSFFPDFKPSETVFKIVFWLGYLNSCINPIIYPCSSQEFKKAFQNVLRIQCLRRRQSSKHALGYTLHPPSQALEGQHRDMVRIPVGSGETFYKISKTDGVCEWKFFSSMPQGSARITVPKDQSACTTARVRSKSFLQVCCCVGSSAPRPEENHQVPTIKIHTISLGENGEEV
# Assay: Displacement of [3H]prazosin from adrenergic alpha-1 receptor in rat brain membranes
# Assay type: cell membranes
# Conditions: not given
# Outline: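 Rat brain membranes (340 µg protein/mL) with 0.25 nM [3H]-prazosin in 50 mM Tris-HCl pH 7.7, room temperature, 60 min, filtration. Nonspecific binding with 100 µM prazosin. Several concentrations run in duplicate; IC50 by nonlinear regression.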
row,Compound,IC50 [nM]
1,CCOCCn1cc(C2CCN(Cc3ccccc3C(=O)O)CC2)c2ccccc21,> 10000
2,CCOCCn1cc(C2CCN(Cc3cccc(OCC(=O)O)c3)CC2)c2ccccc21,> 10000
3,CCOCCn1cc(C2CCN(Cc3cc(C(=O)O)ccc3Br)CC2)c2ccccc21,> 10000
4,CCOCCn1cc(C2CCN(CCOc3ccccc3C(=O)O)CC2)c2cccc(Br)c21,10000
5,CCOCCn1cc(C2CCN(CCOc3ccsc3C(=O)O)CC2)c2ccccc21,< 10000
6,CCOCCn1cc(C2CCN(Cc3ccc(F)c(C(=O)O)c3)CC2)c2ccccc21,> 10000
7,CCOCCn1cc(C2CCN(Cc3cccc(C(=O)O)c3)CC2)c2cc(OC)ccc21,> 10000
8,O=C(O)c1ccccc1OCCN1CCC(c2cn(Cc3cccs3)c3ccccc23)CC1,3700
9,CCOCCn1cc(C2CCN(CCOc3cccc(F)c3C(=O)O)CC2)c2ccccc21,10000
10,COCCn1cc(C2CCN(Cc3cccc(C(=O)O)c3)CC2)c2ccc(F)cc21,> 10000
11,CCOCCn1cc(C2CCN(CCOc3ccccc3C(=O)O)CC2)c2ccc(C(F)(F)F)cc21,6900
12,CCOCCn1cc(C2CCN(CCOc3c(Br)cc(Br)cc3C(=O)O)CC2)c2ccccc21,6900
13,O=C(O)c1cccc(CN2CCC(c3cn(Cc4ccco4)c4ccccc34)CC2)c1,> 10000
14,CCOCCn1cc(C2CCN(CCOc3ccccc3C(=O)O)CC2)c2ccc(F)cc21,10000
15,CCOCCn1cc(C2CCN(CCOc3ccc(C)cc3C(=O)O)CC2)c2ccccc21,8600
16,CCOCCn1cc(C2CCN(Cc3ccc(OCC(=O)O)cc3)CC2)c2ccccc21,> 10000
17,CCOCCn1cc(C2CCN(Cc3ccccc3OCC(=O)O)CC2)c2ccccc21,> 10000
18,CCOCCn1cc(C2CCN(CCOc3ccccc3C(=O)O)CC2)c2cc(Br)ccc21,3600

# Tested on: Rattus norvegicus
# Assay: Inhibition of increase in histamine-induced cutaneous vascular permeability in orally dosed Wistar rat model after 4 hrs
# Assay type: functional
# Conditions: po
# Outline: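 Fasted male rats (150-175 g; n=5 per condition) dosed orally in 0.5% methylcellulose/0.1% Tween 80. At 4 h, under light ether, received four intradermal injections of 5 µg histamine, then 0.5% Evans Blue iv. Killed 1 h later. Papule area from maximum and minimum diameters (ellipse); inhibition of papule area; ED50 (mg/kg, po).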
row,Compound,ED50 [mg/kg]
1,CCOCCn1cc(C2CCN(Cc3ccccc3C(=O)O)CC2)c2ccccc21,3
2,CCOCCn1cc(C2CCN(Cc3cccc(OCC(=O)O)c3)CC2)c2ccccc21,3
3,CCOCCn1cc(C2CCN(Cc3cc(C(=O)O)ccc3Br)CC2)c2ccccc21,3
4,CCOCCn1cc(C2CCN(CCOc3ccccc3C(=O)O)CC2)c2cccc(Br)c21,> 3
5,CCOCCn1cc(C2CCN(Cc3cccc(C(=O)O)c3)CC2)c2cc(OC)ccc21,> 3
6,COCCn1cc(C2CCN(Cc3cccc(C(=O)O)c3)CC2)c2ccc(F)cc21,1
7,CCOCCn1cc(C2CCN(CCOc3cc(OC)ccc3C(=O)O)CC2)c2ccccc21,0.17
8,O=C(O)c1cccc(CN2CCC(c3cn(Cc4ccc(Cl)s4)c4ccccc34)CC2)c1,> 3
9,O=C(O)c1cccc(CN2CCC(c3cn(Cc4ccco4)c4ccccc34)CC2)c1,1
10,CCOCCn1cc(C2CCN(Cc3ccc(OCC(=O)O)cc3)CC2)c2ccccc21,> 3
11,CCOCCn1cc(C2CCN(Cc3ccccc3OCC(=O)O)CC2)c2ccccc21,> 3

# Tested on: Rattus norvegicus
# Assay: Inhibition of increase in histamine-induced cutaneous vascular permeability in orally dosed Wistar rat model after 8 hrs
# Assay type: functional
# Conditions: po
# Outline: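 Male Wistar rats (150-175 g), fasted, dosed orally in 0.5% methylcellulose/0.1% Tween 80 (10 mL/kg), n=5. At 1 or 8 h after dosing, four intradermal injections of 5 µg histamine were given, plus iv 0.5% Evans Blue. Papule area (ellipse) measured 1 h later. ED50 in mg/kg po.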
row,Compound,ED50
1,CCOCCn1cc(C2CCN(Cc3ccc(F)c(C(=O)O)c3)CC2)c2ccccc21,0.01 mg/kg (antagonist)

# Target: Histamine H1 receptor (Mus musculus) (UniProt P70174)
# Assay: Ex vivo displacement of [3H]mepyramine from brain histamine H1 receptor in orally dosed Swiss Albino mouse
# Assay type: functional, organism-based
# Conditions: not given
# Outline: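 Overnight-fasted male mice (20-25 g) dosed orally at several doses (0.5% methylcellulose/0.1% Tween 80, 10 mL/kg), killed 90 min later. Whole brain homogenised in ice-cold 0.05 M Na+/K+ phosphate pH 7.4; aliquots incubated in triplicate with 2 nM final [3H]-mepyramine, 40 min at 30 °C, then filtered. Nonspecific binding from 30 mg/kg po D-chlorpheniramine; total binding from vehicle. Three animals per dose; ED50 reported.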
# Sequence of Histamine H1 receptor (Mus musculus) (P70174 whole entry): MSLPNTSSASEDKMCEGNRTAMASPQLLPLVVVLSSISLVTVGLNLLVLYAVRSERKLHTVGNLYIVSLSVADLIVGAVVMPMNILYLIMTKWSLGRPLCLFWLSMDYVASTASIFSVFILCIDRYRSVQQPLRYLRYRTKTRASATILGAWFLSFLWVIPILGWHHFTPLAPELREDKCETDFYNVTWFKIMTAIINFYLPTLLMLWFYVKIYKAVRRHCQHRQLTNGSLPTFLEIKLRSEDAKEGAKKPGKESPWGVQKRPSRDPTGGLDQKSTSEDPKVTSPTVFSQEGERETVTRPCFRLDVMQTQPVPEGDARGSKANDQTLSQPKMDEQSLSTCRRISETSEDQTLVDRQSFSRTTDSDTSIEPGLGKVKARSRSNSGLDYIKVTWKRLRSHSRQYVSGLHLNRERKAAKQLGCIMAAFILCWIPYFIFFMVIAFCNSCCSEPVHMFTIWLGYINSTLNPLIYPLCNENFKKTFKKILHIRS
row,Compound,ED50 [mg/kg]
1,CCOCCn1cc(C2CCN(Cc3ccc(F)c(C(=O)O)c3)CC2)c2ccccc21,0.5
